T cruzi growth-1: inhibitors of T. cruzi proliferation | actives 5.9% (n = 77,000) | AID 624255 | T. cruzi beta-gal in NIH3T3, GalScreen luminescence, 90 h | inhibition, % at 8.34 µM;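 active = mean inhibition above about 93%, with at least 55% of replicates each passing it, limit read from the data, passing the limit was not always enough; inconclusive = only one of those two conditions holds; inactive = neither condition holds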
GASC1 inh: blocks human GASC-1 (KDM4C) demethylase activity. GST-KDM4C 2-372, H3K9me3 peptide, LANCE TR-FRET. AID 720574. inhibition, % at 12.5 µM. actives 0.15% (n = 96,000);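 active = mean replicate inhibition above about 25%, with at least 55% of replicates also reaching it, limit read from the data, passing the limit was not always enough; inconclusive = only one of those two conditions met; inactive = neither condition met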
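System: N-terminal GST-fused human GASC-1 (KDM4C) fragment, residues 2-372 / Amount: 10 nM GST-KDM4C in enzyme reaction / Also added: H3K9me3 peptide with Fe(II)/2OG / Times: 30 min demethylation and 1 h detection at room temperature / Signal: LANCE TR-FRET / Read-out basis: Fall in 671/618 emission ratio as inhibition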
Pf Dd2 growth: inhibitors of Plasmodium falciparum Dd2 growth; P. falciparum Dd2 growth, SYBR Green, 72 h; active compounds read low; activity change, % at 10 µM; actives 2.3% (n = 94,000); AID 1159554; in the data active = activity change below about -80%; inconclusive = no clear call, values can overlap the other calls
IDH1 R132H inh: blocks human IDH1 R132H reductase activity; diaphorase/resazurin fluorescence, 60 min; actives 0.18% (n = 70,000); O75874; AID 624101; inhibition, % at 10 µM; in the data active = inhibition above about 34%; inconclusive = no clear call, values can overlap the other calls; inactive = below about 11%
Target sequence (O75874 whole entry R132H): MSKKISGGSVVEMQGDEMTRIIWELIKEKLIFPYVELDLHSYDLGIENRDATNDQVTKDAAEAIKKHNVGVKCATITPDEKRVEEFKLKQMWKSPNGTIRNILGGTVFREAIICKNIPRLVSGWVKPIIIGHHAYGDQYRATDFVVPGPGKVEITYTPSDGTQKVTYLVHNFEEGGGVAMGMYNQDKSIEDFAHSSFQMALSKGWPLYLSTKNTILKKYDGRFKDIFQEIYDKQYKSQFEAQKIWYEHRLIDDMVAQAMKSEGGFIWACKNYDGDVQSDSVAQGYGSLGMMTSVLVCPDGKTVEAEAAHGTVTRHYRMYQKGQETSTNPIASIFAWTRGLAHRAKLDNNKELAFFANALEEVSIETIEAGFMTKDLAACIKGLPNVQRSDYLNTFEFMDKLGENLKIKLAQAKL
T cruzi growth-2: inhibitors of T. cruzi proliferation; AID 651739; actives 72% (n = 5,600); shares compounds with T cruzi growth-1; inhibition, % at 8.35 µM; T. cruzi beta-gal in NIH3T3, GalScreen luminescence, 90 h;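 active = mean replicate inhibition above about 95% and at least 55% of replicates individually reaching it, limit read from the data; inconclusive = only one of the two criteria is met; inactive = neither criterion is met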
T cruzi growth-3: Trypanosoma cruzi proliferation inhibition | shares compounds with T cruzi growth-1 | T. cruzi beta-gal in NIH3T3, GalScreen luminescence, 90 h | inhibition, % at 2.09 µM | actives 21% (n = 5,600) | AID 651740;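 active = mean inhibition above about 95%, with at least 55% of replicates also reaching it, limit read from the data; inconclusive = meets just one of the two conditions; inactive = meets neither condition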
NIH3T3 tox: NIH/3T3 (mouse) viability loss; cytotoxicity (signal decrease), % at 8.35 µM; actives 14% (n = 5,600); AID 651742; NIH/3T3 viability, CellTiter-Glo ATP luminescence, 90 h; shares compounds with T cruzi growth-1;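 active = mean signal decrease across replicates above about 35% based on untreated-well scatter, with enough replicates individually passing, limit read from the data; inconclusive = no rule stated though some were filed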
3T3 cytotox 2: kills mouse NIH/3T3 fibroblasts; AID 651744; NIH/3T3 viability, CellTiter-Glo ATP luminescence, 90 h; actives 56% (n = 5,600); shares compounds with T cruzi growth-1; inhibition, % at 24.9 µM;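 active = mean loss of cell viability signal at or above a set limit, and enough replicates individually reaching it; inconclusive = meets only the mean limit or only the replicate share; inactive = meets neither condition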
Each line names hits and unclear results; the compound was inactive in the other large screens (follow-up assays come after a bar, where shown); ! = a repeat was not active. Compounds with a hit are over-represented: about 5.9% of the library has one in this group of screens.

C[C@@H](O)C#Cc1ccc([C@H]2[C@H](CO)N3CCCCN(C(=O)c4cccc(F)c4)C[C@@H]23)cc1	T cruzi growth-1 97 (no result: IDH1 R132H inh) | T cruzi growth-2 107 | T cruzi growth-3 inactive | NIH3T3 tox inactive | 3T3 cytotox 2 50
CC(C)C#Cc1ccc([C@H]2[C@@H](C#N)N(C(=O)C3CC3)[C@H]2CO)cc1	none (no result: IDH1 R132H inh)
COc1ccc(C(=O)C(C)Oc2cccc(NC(=O)c3ccccc3[N+](=O)[O-])c2)cc1 (stereo not drawn)	none (no result: T cruzi growth-1, GASC1 inh, Pf Dd2 growth)
Cc1ccc(S(=O)(=O)N(C)C[C@@H]2Oc3cc(C4=CCCC4)ccc3S(=O)(=O)N([C@H](C)CO)C[C@@H]2C)cc1	none (no result: T cruzi growth-1)
CN(C)CCCN1C(=O)C(=O)C(C(=O)c2cccs2)C1c1ccco1 (stereo not drawn)	none (no result: T cruzi growth-1, GASC1 inh, Pf Dd2 growth)
N#C[C@@H]1[C@H](c2ccc(C#Cc3ccccc3F)cc2)[C@@H](CO)N1C(=O)C1CC1	T cruzi growth-1 99 (no result: IDH1 R132H inh) | T cruzi growth-2 99 | T cruzi growth-3 inactive | NIH3T3 tox inactive | 3T3 cytotox 2 43
COc1ccc(NC(=O)N(C)C[C@H]2Oc3cc(-c4ccc(C)cc4)ccc3S(=O)(=O)N([C@@H](C)CO)C[C@H]2C)cc1	T cruzi growth-1 106 | T cruzi growth-2 108 | T cruzi growth-3 inactive | NIH3T3 tox inactive | 3T3 cytotox 2 inactive
COc1ccccc1NC(=O)N1CCCCN2[C@@H](CO)[C@@H](c3ccc(-c4ccccc4)cc3)[C@@H]2C1	T cruzi growth-1 inconclusive (no result: GASC1 inh, IDH1 R132H inh) | T cruzi growth-2 104.3 | T cruzi growth-3 inactive | NIH3T3 tox 61.1 | 3T3 cytotox 2 104.1
C[C@@H]1CN([C@H](C)CO)C(=O)CCCn2cc(nn2)CO[C@@H]1CN(C)C(=O)CCC(F)(F)F	T cruzi growth-1 inconclusive | T cruzi growth-2 inactive | T cruzi growth-3 inactive | NIH3T3 tox inactive | 3T3 cytotox 2 inactive
C[C@H](CO)N1C[C@H](C)[C@H](CN(C)Cc2ccc(Cl)c(Cl)c2)Oc2ccc(NC(=O)Nc3cccc4ccccc34)cc2C1=O	none
Cc1ccccc1C(=O)Nc1ccc(OCC(=O)O)cc1	none (no result: T cruzi growth-1, GASC1 inh, Pf Dd2 growth)
COc1ccc(S(=O)(=O)N(C)C[C@@H]2OCCCC[C@H](C)Oc3ccc(NS(=O)(=O)c4ccc(F)cc4)cc3C(=O)N([C@@H](C)CO)C[C@@H]2C)cc1	T cruzi growth-1 117.6 (no result: IDH1 R132H inh) | T cruzi growth-2 108.4 | T cruzi growth-3 inactive | NIH3T3 tox inactive | 3T3 cytotox 2 inactive
COc1ccc(S(=O)(=O)Nc2ccc3c(c2)C(=O)N([C@H](C)CO)C[C@@H](C)[C@@H](CN(C)S(=O)(=O)c2ccc(Cl)cc2)OCCCC[C@H](C)O3)cc1	T cruzi growth-1 99 | T cruzi growth-2 102 | T cruzi growth-3 inconclusive | NIH3T3 tox inactive | 3T3 cytotox 2 inactive
CCCN(C)C[C@H]1OCCCC[C@H](C)Oc2ccc(NC(=O)Nc3ccc4c(c3)OCO4)cc2C(=O)N([C@@H](C)CO)C[C@@H]1C	none (no result: Pf Dd2 growth, IDH1 R132H inh)
CC(C)C#Cc1ccc2c(c1)O[C@@H](CN(C)Cc1ccccc1)[C@@H](C)CN([C@H](C)CO)S2(=O)=O	T cruzi growth-1 111 | T cruzi growth-2 107 | T cruzi growth-3 inactive | NIH3T3 tox inactive | 3T3 cytotox 2 104
Cn1c(SCC(=O)Nc2cccc3ccccc23)nnc1-c1cccs1	none (no result: T cruzi growth-1, GASC1 inh, Pf Dd2 growth)
Cc1nc(-c2ccccc2O)n(CCN2CCOCC2)n1	none (no result: T cruzi growth-1, GASC1 inh, Pf Dd2 growth)
COc1ccc2c3c([nH]c2c1)[C@H](CO)N(Cc1ccncc1)CC31CN(C(=O)Cc2ccncc2)C1	none (no result: T cruzi growth-1, IDH1 R132H inh)
Cc1c(C(=O)C2C(=O)C(=O)N(CCN3CCOCC3)C2c2ccccn2)cnn1-c1ccccc1 (stereo not drawn)	none (no result: T cruzi growth-1, GASC1 inh, Pf Dd2 growth)
C[C@H](CO)N1C[C@H](C)[C@H](CN(C)Cc2ccc(Oc3ccccc3)cc2)Oc2c(NC(=O)NC3CCCCC3)cccc2C1=O	T cruzi growth-1 inconclusive (no result: IDH1 R132H inh) | T cruzi growth-2 100 | T cruzi growth-3 105 | NIH3T3 tox inconclusive | 3T3 cytotox 2 52
COCC(=O)N1[C@H](C#N)[C@@H](c2ccc(C#Cc3ccccc3F)cc2)[C@H]1CO	T cruzi growth-1 101 | T cruzi growth-2 98 | T cruzi growth-3 inactive | NIH3T3 tox inactive | 3T3 cytotox 2 inactive
COCC(=O)N(C)C[C@H]1Oc2cc(C#Cc3ccccc3)ccc2S(=O)(=O)N([C@@H](C)CO)C[C@@H]1C	none
C/C=C/c1ccc2c(c1)O[C@@H](CN(C)Cc1ccc(F)cc1)[C@@H](C)CN([C@@H](C)CO)S2(=O)=O	none
O=C(C[C@H]1CC[C@H]2[C@@H](COC[C@@H](O)CN2Cc2ccc(Oc3ccccc3)cc2)O1)N1CCN(c2ccccc2)CC1	T cruzi growth-1 127 (no result: IDH1 R132H inh) | T cruzi growth-2 101 | T cruzi growth-3 inactive | NIH3T3 tox inactive | 3T3 cytotox 2 104
Cc1ccc(S(=O)(=O)N(C)C[C@@H]2Oc3cc(-c4cccc(F)c4)ccc3S(=O)(=O)N([C@@H](C)CO)C[C@H]2C)cc1	T cruzi growth-1 124 | T cruzi growth-2 102 | T cruzi growth-3 107 | NIH3T3 tox 48 | 3T3 cytotox 2 55
CCc1ccc(OCC(=O)Nc2ccccc2C(N)=O)c(Br)c1	none (no result: T cruzi growth-1, GASC1 inh, Pf Dd2 growth)
O=C(c1cccc(F)c1)N1CC[C@H]2[C@H](CO)Nc3ccc(C#Cc4ccccc4)cc3[C@H]21	none (no result: T cruzi growth-1, IDH1 R132H inh)
